For test [1], the species on record is Canis familiaris. As to the kind of experiment: Increase in mean blood pressure on Ventricular Tachycardia (VT); (SL-Slight). The format is functional, Canis lupus familiaris. Summed up: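 Pentobarbital-anesthetized dogs with infarction, given the drug intravenously. Mean arterial blood pressure was monitored continuously during ventricular tachycardia induced by three paced ventricular beats.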

Test [2] is filed under the species Canis familiaris. Put plainly: Compound was tested for mean blood pressure on induced Ventricular Tachycardia (VT). The format is functional, Canis lupus familiaris. Summed up:
(§1)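 Dogs with 24-h myocardial infarction under iv sodium pentobarbital (30 mg/kg), six per agent. Drug given as an iv bolus in 50% ethanol at 3 and 6 mg/kg; the reference agent was given iv at 2, 4 and 6 mg/kg. Sustained VT was induced by three paced ventricular beats at 240–390/min, with pacing retried up to 420/min after dosing. Read-outs were VT rate, abolition count and continuous mean arterial pressure.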

The species entered for test [3] is Canis familiaris. As to the kind of experiment: Effect of compound on rate of induced ventricular tachycardia (VT) in dog. The format is functional, Canis lupus familiaris, Cardiac ventricle. Summed up:
as §1

Test [4] is described as follows: Compound was evaluated for abolition of ventricular tachycardia (Number/total); 0/6. The format is functional, tissue-based. The settings on record: Cardiac ventricle.
The species named for test [5] is Canis familiaris. As to the kind of experiment: Effect of compound on myocardial conduction normal (A-V, I-V); […]. The format is functional, organism-based. The settings on record: Canis lupus familiaris; Myocardium. Summed up: (§2)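 Pentobarbital-anesthetized dogs (30 mg/kg iv) with 24-h myocardial infarction, heart exposed by left thoracotomy. Recordings: lead II ECG, His bundle electrogram, and endocardial and epicardial electrodes over the infarct (abnormal tissue) plus a noninfarcted posterior epicardial reference (normal tissue). Atrial pacing from 180/min up to second-degree A-V block, before and after iv drug. Read-outs: intra-atrial, A-V nodal, His-Purkinje and ventricular conduction.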

The species entered for test [6] is Canis familiaris. Put plainly: Effect of compound on myocardial conduction abnormal; +++ = marked decrease. Format: functional, organism-based. To be noted: Canis lupus familiaris; Myocardium. Summed up:
as §2

Test [7] is filed under the species Canis familiaris. Put plainly: Compound was evaluated for abolition of ventricular tachycardia (Number/total);+ = slight degree. The format is functional, organism-based. To be noted: Canis lupus familiaris; Cardiac ventricle. The gist of the method: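 Dogs with 24-h myocardial infarction, anesthetized with 30 mg/kg iv sodium pentobarbital and given a left thoracotomy. Sustained ventricular tachycardia induced by three paced ventricular beats at 240–390/min. Compound given iv as a bolus in 50% ethanol. Pacing induction attempts repeated after dosing, up to 420/min. Abolition scored as number of dogs/total, with mean arterial pressure monitored.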

Test [8] is filed under the species Canis familiaris. Put plainly: Effect of compound on myocardial conduction normal (A-V, I-V); No change. Format: functional, organism-based. The settings on record: Canis lupus familiaris; Myocardium.
Test [9] is filed under the species Canis familiaris. As to the kind of experiment: Compound was evaluated for abolition of ventricular tachycardia (Number/total); + = slight degree. The format is functional, organism-based. The settings on record: Canis lupus familiaris; Cardiac ventricle.
Test [10] is filed under the species Canis familiaris. As to the kind of experiment: Effect of compound on myocardial conduction abnormal; No change. The format is functional, organism-based. To be noted: Canis lupus familiaris; Myocardium.
The species named for test [11] is Canis familiaris. As to the kind of experiment: Effect of compound on myocardial conduction abnormal; ++ = moderate decrease. Format: functional, organism-based. To be noted: Canis lupus familiaris; Myocardium.

Active and inactive are the calls of the source. No cut-off for these calls is given here.

The text below walks through data of ChEMBL document CHEMBL1122668, “Synthesis, conformational analysis, and antiarrhythmic properties of 7-benzyl-3-thia-7-azabicyclo[3.3.1]nonan-9-one, 7-benzyl-3-thia-7-azabicyclo[3.3.1]nonane hydroperchlorate, and 7-benzyl-9-phenyl-3-thia-7-azabicyclo[3.3.1]nonan-9-ol hydroperchlorate and derivatives: single-crystal X-ray …” (1984).

In turn, `O=C1C2CSCC1CN(Cc1ccccc1)C2.[O-][Cl+3]([O-])([O-])O` registered a Mean blood pressure in the test listed under Canis familiaris [1] of 15%.

For `CCN(CC)CC(=O)Nc1c(C)cccc1C` [LIDOCAINE], in the test filed under Canis familiaris [2], the Mean blood pressure stood at 95 mmHg. This compound also returned a Rate in the test filed under Canis familiaris [3] of 315. Moreover, the Ratio entry in [4] is “inactive”.

In the case of `O=C1C2CSCC1CN(Cc1ccccc1)C2` [listing 1 of 2 here], in the test listed under Canis familiaris [1], the Mean blood pressure was < 10%.

The compound `[O-][Cl+3]([O-])([O-])O.c1ccc(CN2CC3CSCC(C3)C2)cc1` gave a Mean blood pressure in the test listed under Canis familiaris [2] of 112 mmHg. The same compound returned a Rate in the test filed under Canis familiaris [3] of 250.

On to `OC1(c2ccccc2)C2CSCC1CN(Cc1ccccc1)C2.[O-][Cl+3]([O-])([O-])O` (stereo not given), for which the Effect result in the test listed under Canis familiaris [5] and in the test filed under Canis familiaris [6] was “marked decrease” each time. Further, the Mean blood pressure in the test listed under Canis familiaris [1] is < 10%. In addition, the Abolition result in the test filed under Canis familiaris [7] is listed as “slight degree”.

With `O=C1C2CSCC1CN(Cc1ccccc1)C2` [listing 2 of 2 here], the “Change in myocardial conduction” value in the test listed under Canis familiaris [8] and in the test filed under Canis familiaris [10] was “inactive” each time. Further, the Abolition result in the test filed under Canis familiaris [9] is “slight degree”. In the test listed under Canis familiaris [11], the Effect entry is recorded as “moderate decrease”.
